The text below walks through data of paper PMC4449380 (Advances in Therapy, 2015).

Where two headings read alike, the source gives them in different places.

Data set [1] is classed as in vivo, healthy Japanese males. In short, it runs like this:
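Open-label add-on study in 12 males: luseogliflozin 5 mg Day 1, pioglitazone 30 mg Days 2–7, both Day 8, dosed before breakfast. Blood was drawn pre-dose and 0.25–24 h on Days 1, 7 and 8. LC–MS/MS measured luseogliflozin (0.05–100 ng/mL) and pioglitazone with M-III/M-IV (10–2000 ng/mL). […] GMR with 90% CI was by ANOVA with treatment fixed and subject random.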

The next data set can be described thus: Safety assessments. Format: in vivo, healthy Japanese males. In short, it runs like this: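 Safety was monitored across six single-site studies of 12 healthy males aged 20–39 years, hospitalized during dosing. Adverse events were recorded by nature and frequency, including changes in laboratory values, vital signs and 12-lead ECG. Investigators judged hypoglycemia from symptoms or blood glucose.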

For another data set, the system named is CYP2B6. The note with it: in vitro; ref Taisho Pharmaceutical Co., Ltd., data on file; cited from earlier work.
The format of data set [2] is in vivo, healthy Japanese males. The conditions noted are these: co-administered with miglitol. In a few lines: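 Randomized open-label crossover in 12 males using six sequences with ≥7-day washout. Single oral doses of luseogliflozin 5 mg, miglitol 50 mg, or both were given before breakfast while hospitalized. Venous blood was drawn pre-dose and 0.25–24 h post-dose. Plasma luseogliflozin was measured by LC–MS/MS (0.05–100 ng/mL). Cmax was derived non-compartmentally. GMR with 90% CI, combination vs alone, used ANOVA with treatment, sequence and timing fixed and subject random.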

The next data set relates to OAT3. The conditions noted are these: in vitro; ref Taisho Pharmaceutical Co., Ltd., data on file; cited from earlier work.
The test system of a further data set is CYP3A4. The conditions noted are these: in vitro; ref Taisho Pharmaceutical Co., Ltd., data on file; cited from earlier work.
The next data set has as its system CYP2C9. The conditions noted are these: in vitro; ref Taisho Pharmaceutical Co., Ltd., data on file; cited from earlier work.
Another data set relates to CYP2C8. The conditions noted are these: in vitro; ref Taisho Pharmaceutical Co., Ltd., data on file; cited from earlier work.
The next data set concerns OATP1B1. The note with it: in vitro; ref Taisho Pharmaceutical Co., Ltd., data on file; cited from earlier work.
A further data set deals with CYP2D6. The conditions noted are these: in vitro; ref Taisho Pharmaceutical Co., Ltd., data on file; cited from earlier work.
Data set [3] relates to organic cation transporter 2. The note with it: in vitro; ref Taisho Pharmaceutical Co., Ltd., data on file; cited from earlier work.
The conditions of data set [4]: ref Taisho Pharmaceutical Co., Ltd., data on file; cited from earlier work.
A further data set has as its system CYP1A2. The note with it: in vitro; ref Taisho Pharmaceutical Co., Ltd., data on file; cited from earlier work.
The test system of the next data set is OAT1. The note with it: in vitro; ref Taisho Pharmaceutical Co., Ltd., data on file; cited from earlier work.
The subject of data set [5] is breast cancer resistance protein. The note with it: in vitro; ref Taisho Pharmaceutical Co., Ltd., data on file; cited from earlier work.
Another data set deals with CYP2E1. The note with it: in vitro; ref Taisho Pharmaceutical Co., Ltd., data on file; cited from earlier work.
The test system of another data set is P-glycoprotein. The conditions noted are these: in vitro; ref Taisho Pharmaceutical Co., Ltd., data on file; cited from earlier work.
The conditions of data set [6]: cited from earlier work.
A further data set has as its system CYP2A6. The conditions noted are these: in vitro; ref Taisho Pharmaceutical Co., Ltd., data on file; cited from earlier work.
Data set [7] can be described thus: 24-h cumulative urinary glucose excretion. Format: in vivo, healthy Japanese males. The conditions noted are these: luseogliflozin in combination with an OAD. In a few lines:
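Healthy males, 12 per study. Pooled urine was collected for 24 h pre-dose and 0–24 h post-dose, and urine glucose was measured. Glimepiride arm: randomized three-way crossover of single doses (luseogliflozin 5 mg, glimepiride 1 mg, or both) before breakfast, with ≥7-day washout. Metformin arm: same design with 250 mg under fasting. Voglibose arm: add-on design, urine collected Days 1, 7 and 8.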

As for `CCc1ccc(CCOc2ccc(CC3SC(=O)NC3=O)cc2)nc1` (racemic) [Pioglitazone, (±)-5(-)[p(-)[2-(5-ethyl-2-pyridyl)ethoxy]benzyl]-2,4-thiazolidinedione, reference compound], in data set [1] (co-administration with luseogliflozin), the “decrease in C max and AUC0–24h of pioglitazone” value is “about 10%”.
As to `CCOc1ccc(Cc2cc([C@@H]3S[C@H](CO)[C@@H](O)[C@H](O)[C@H]3O)c(OC)cc2C)cc1` [Luseogliflozin, (1S)-1,5-Anhydro-1-[5-(4-ethoxybenzyl)-2-methoxy-4-methylphenyl]-1-thio-D-glucitol], in the data set “Safety assessments” (all six studies, luseogliflozin alone or with OADs), the “serious adverse events or adverse events requiring treatment discontinuation” value is on record as “no serious adverse events”. Also, the “changes in laboratory tests, vital signs, or electrocardiography” value in the data set “Safety assessments” (all studies) is “no clinically relevant changes”. Also, in the data set “Safety assessments” (any of the studies), the hypoglycemia result is “no episodes of hypoglycemia”. Further, the adverse events result in the data set “Safety assessments” (luseogliflozin administered alone or in combination with the other OADs) was “no adverse events”; in the data set “Safety assessments” (luseogliflozin in combination with glimepiride, mild in severity), “One adverse event (white blood cell urine positive) occurred in one subject”; in “Safety assessments” (luseogliflozin in combination with metformin (nausea; nausea and headache), mild in severity), “three events occurred in two subjects”. Also, the IC50 with CYP2B6, with OAT3, in the data set on CYP3A4, with CYP2C9, in the data set on CYP2C8 and in the data set on OATP1B1 was > 100 µM in each case. Also, the IC50 (with CYP2D6; in [3]; with CYP1A2; in the data set with OAT1; in data set [5]; in the data set with CYP2E1) was > 100 µM throughout. Also, the IC50 in the data set with P-glycoprotein and with CYP2A6 was > 100 µM throughout. Besides, the “change in C max of luseogliflozin” value in [2] and in [1] (co-administered with pioglitazone) was “about 15%” throughout. Also, in [4], the “enzymes involved in the metabolism” value was “cytochrome P450 (CYP) isoforms 3A4/5, 4A11, 4F2, and 4F3B, and UDP-glucuronosyltransferase 1A1”. The incidence of hypoglycemia in data set [6] (in combination with a sulfonylurea, over 52 weeks) is listed as 10.7%; in data set [6] (in combination with other classes of OADs) it was 0.9–3.4%. Further, the “hemoglobin A1c and fasting plasma glucose” value in data set [6] (in combination with other classes of OADs for 52 weeks) was “significantly reduced”. In [6] (in combination with other classes of OADs, 52 weeks), the “rate of adverse drug reactions” value is 12.4–25.4%. Moreover, the “UGE compared with luseogliflozin alone” value in data set [7] is recorded as “slightly reduced”.
